The record followed here is ChEMBL document CHEMBL1146037, “Design and discovery of a novel dipeptidyl-peptidase IV (CD26)-based prodrug approach” (J Med Chem, 2006).

Molecules are shown by their SMILES. pEC50, pIC50: −log10 of the molar value. Active and inactive are the calls of the source. The calls are words filed in the database; no cut-off is given here.

Data set [1] deals with MT4. Description: Antiviral activity against HIV2 assessed as inhibition of HIV2-induced cytopathicity in MT4 cells. It counts as functional, cell-based. Summed up:
(§1)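 CEM and MT-4 cell cultures infected with HIV-1 or HIV-2, with compounds diluted into culture medium from DMSO stocks. Antiviral activity is read at day 4 post-infection and reported as EC50.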

For data set [2], the target named is T1, Dipeptidyl peptidase 4 (Homo sapiens, UniProt P27487). Description: Conversion of prodrug to parent drug NAP-TSAO-T catalyzed by CD26 after 4 hrs. It counts as ADME. More on the design: concentration or dose not given beside the values.
T1 sequence (P27487 whole entry): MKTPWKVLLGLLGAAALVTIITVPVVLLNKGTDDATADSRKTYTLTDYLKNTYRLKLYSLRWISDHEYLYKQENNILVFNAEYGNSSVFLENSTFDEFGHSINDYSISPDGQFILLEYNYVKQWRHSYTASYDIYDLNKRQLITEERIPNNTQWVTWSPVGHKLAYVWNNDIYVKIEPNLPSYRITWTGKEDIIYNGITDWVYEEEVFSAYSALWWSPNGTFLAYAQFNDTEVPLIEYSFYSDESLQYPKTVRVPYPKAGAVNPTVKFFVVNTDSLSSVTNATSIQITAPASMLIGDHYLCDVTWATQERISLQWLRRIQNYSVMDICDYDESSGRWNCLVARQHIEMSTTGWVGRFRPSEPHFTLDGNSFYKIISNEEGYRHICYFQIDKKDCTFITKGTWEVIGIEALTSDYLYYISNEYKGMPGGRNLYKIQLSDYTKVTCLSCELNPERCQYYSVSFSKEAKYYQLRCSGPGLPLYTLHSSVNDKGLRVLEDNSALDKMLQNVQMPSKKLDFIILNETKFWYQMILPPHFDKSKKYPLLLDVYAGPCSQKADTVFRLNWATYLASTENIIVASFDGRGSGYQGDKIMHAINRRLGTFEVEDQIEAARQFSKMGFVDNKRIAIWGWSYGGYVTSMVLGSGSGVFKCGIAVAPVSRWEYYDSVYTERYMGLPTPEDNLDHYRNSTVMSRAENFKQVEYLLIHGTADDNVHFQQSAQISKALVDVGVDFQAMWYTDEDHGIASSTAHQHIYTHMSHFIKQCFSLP
In data set [3] the target is T2, CD26 (Dipeptidyl peptidase 4) (Homo sapiens, UniProt P27487). Nature of the data set: Inhibition of CD26-catalyzed GlyPro-pNA hydrolysis at 100 uM. To be noted: CD26 (dipeptidyl peptidase 4) enzyme, probe GlyPro-pNA.
T2 sequence (P27487 whole entry): as above
Data set [4] concerns the target T2, CD26 (Dipeptidyl peptidase 4). Description: Inhibition of CD26-catalyzed GlyPro-pNA hydrolysis at 20 uM. The following applies: CD26 (dipeptidyl peptidase 4) enzyme, probe GlyPro-pNA.
In data set [5] the test system is MT4. Nature of the data set: Antiviral activity against HIV1 assessed as inhibition of HIV1-induced cytopathicity in MT4 cells. It counts as functional, cell-based. The following applies: Homo sapiens. Summed up:
as §1
Background: Damage to the host cells serves as the signal in cytopathic effect assays.

The species entered for data set [6] is Bos taurus. Nature of the data set: Conversion of prodrug to parent drug NAP-TSAO-T catalyzed by bovin serum after 24 hrs. The class given is ADME, organism-based. To be noted: cattle. Summed up: (§2)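 Prodrug at 50 µM incubated at 37 °C with human or bovine serum diluted in PBS (5, 2.5, 1 or 0.5%). Samples are quenched in cold methanol and centrifuged, and the supernatant is run on reverse-phase RP-8 HPLC (phosphate/heptanesulfonate pH 3.2–acetonitrile gradient). Parent compound formed is quantified at 3, 6 or 24 h.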

The species named for data set [7] is Bos taurus. Nature of the data set: Conversion of prodrug to parent drug NAP-TSAO-T catalyzed by bovin serum after 6 hrs. The class given is ADME, organism-based. To be noted: cattle. The gist of the method:
as §2

Data set [8] concerns the target T1, Dipeptidyl peptidase 4. Nature of the data set: Conversion of prodrug to parent drug NAP-TSAO-T catalyzed by CD26 after 1 hr. It counts as ADME. Also on record: concentration or dose not given beside the values.
Data set [9] relates to CCRF-CEM. Nature of the data set: Antiviral activity against HIV1 assessed as inhibition of HIV1-induced cytopathicity in CEM cells. It counts as functional, cell-based. The following applies: Homo sapiens. The gist of the method:
as §1

The target in data set [10] is T1, Dipeptidyl peptidase 4. Description: Conversion of prodrug to parent drug NAP-TSAO-T catalyzed by CD26 after 24 hrs. It counts as ADME. More on the design: concentration or dose not given beside the values.
Data set [11] relates to MT4. Description: Antiproliferative activity against human MT4 cell line. It counts as functional. Summed up:
(§3)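 Cytostatic assay: compounds made up as DMSO stocks and diluted in culture medium. CC50 is the concentration that inhibits MT-4 or CEM cell proliferation by 50%.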

Data set [12] has as its system CCRF-CEM. Description: Antiviral activity against HIV2 assessed as inhibition of HIV2-induced cytopathicity in CEM cells. It counts as functional, cell-based. The gist of the method: as §1
For data set [13], the species on record is Homo sapiens. Nature of the data set: Conversion of prodrug to parent drug NAP-TSAO-T catalyzed by 2.5% human serum after 6 hrs. The class given is ADME, organism-based. The gist of the method:
as §2

For data set [14], the system named is CCRF-CEM. Description: Antiproliferative activity against human CEM cell line. It counts as functional. The gist of the method:
as §3

The species named for data set [15] is Homo sapiens. Description: Conversion of prodrug to parent drug NAP-TSAO-T catalyzed by 2.5% human serum after 3 hrs. The class given is ADME, organism-based. The gist of the method: as §2
For data set [16], the target named is Human immunodeficiency virus type 1 reverse transcriptase (Human immunodeficiency virus 1, UniProt Q72547). Nature of the data set: Inhibition of recombinant HIV1 reverse transcriptase.
The target of data set [17] is T1, Dipeptidyl peptidase 4. Nature of the data set: Inhibition of CD26-catalyzed GlyPro-pNA hydrolysis.
Data set [18] is filed under the species Homo sapiens. Description: Inhibition of human serum-catalyzed prodrug Val-Pro-NAP-TSAO-T conversion to parent drug NAP-TSAO-T. The class given is organism-based.
The species entered for data set [19] is Bos taurus. Description: Inhibition of bovine serum-catalyzed prodrug Val-Pro-NAP-TSAO-T conversion to parent drug NAP-TSAO-T. The class given is organism-based. The following applies: cattle.

The inhibition is the change of the read-out against control, counted positive when it falls. Broadly, the pEC50 is −log10 of the EC50, conventionally taken in molar units. What is called CC50 is the concentration at which the toxic effect on the cells reaches its halfway point. For orientation: pIC50 means the IC50 on a negative log10 scale, so that one unit is a factor of ten. With `Cc1cn(C2OC(CO[Si](C)(C)C(C)(C)C)C3(OS(=O)(=O)C=C3N)C2O[Si](C)(C)C(C)(C)C)c(=O)n(CCCNC(=O)[C@@H]2CCCN2C(=O)[C@@H](N)C(C)C)c1=O` (some centres undefined), the result in the data set on MT4 [1] and in the data set on CCRF-CEM [12] was inactive. The Activity was 62% at Dipeptidyl peptidase 4 [2]; 50% in the data set filed under Bos taurus [6]; 20% in the data set filed under Bos taurus [7]; 37% at Dipeptidyl peptidase 4 [8]; 61% at Dipeptidyl peptidase 4 [10]; 50% in the data set filed under Homo sapiens [13]. Besides, in the data set listed under Homo sapiens [15], the Activity is 30%. Also, the inhibition at 100 µM in [3] was 70%. The inhibition at 20 µM in data set [4] turned out to be 50%. Further, the pEC50 in the data set on MT4 [5] was 6.52; in the data set with CCRF-CEM [9], 6.89. In addition, the CC50 came out at 11 µM with MT4 [11] and 10 µM in the data set with CCRF-CEM [14]. In [16], the pIC50 was 5.18.
Consider `Cc1cn(C2OC(CO[Si](C)(C)C(C)(C)C)C3(OS(=O)(=O)C=C3N)C2O[Si](C)(C)C(C)(C)C)c(=O)n(CCCNC(=O)[C@@H]2CCCN2C(=O)[C@@H](NC(=O)OCc2ccccc2)C(C)C)c1=O` (some centres undefined), for which the Activity on Dipeptidyl peptidase 4 [2] is reported as 0%; at Dipeptidyl peptidase 4 [8], 0%; on Dipeptidyl peptidase 4 [10], 0%; on Dipeptidyl peptidase 4 [17], “Not Active”.
For `Cc1cn(C2OC(CO[Si](C)(C)C(C)(C)C)C3(OS(=O)(=O)C=C3N)C2O[Si](C)(C)C(C)(C)C)c(=O)n(CCCNC(=O)[C@@H]2CCCN2C(=O)[C@@H](N)Cc2ccc(O)cc2)c1=O` (some centres undefined), the outcome in the data set on MT4 [1] and with CCRF-CEM [12] was inactive. Further, the values for the Activity on Dipeptidyl peptidase 4 [2], at Dipeptidyl peptidase 4 [8] and at Dipeptidyl peptidase 4 [10] were 66%, 43% and 79%, respectively. The figures for the pEC50 with MT4 [5] and in the data set with CCRF-CEM [9] were 6.85 and 6.82, respectively. Also, the CC50 in the data set with MT4 [11] turned out to be 11 µM; in the data set on CCRF-CEM [14], 10 µM. Besides, in [16], the negative logarithm of the IC50 (pIC50) is 5.09.
The Inhibition is the change of the read-out against control, counted positive when it falls. As for `CC[C@H](C)[C@H](N)C(=O)N1CCC[C@H]1C(=O)N[C@H](C(=O)O)[C@@H](C)CC` [DIPROTIN A], the Inhibition in the data set filed under Homo sapiens [18] and in the data set listed under Bos taurus [19] was greater than 80% throughout.
With `Cc1cn(C2OC(CO[Si](C)(C)C(C)(C)C)C3(OS(=O)(=O)C=C3N)C2O[Si](C)(C)C(C)(C)C)c(=O)n(CCCNC(=O)[C@@H]2C[C@@H](O)CN2C(=O)[C@@H](N)C(C)C)c1=O` (some centres undefined), the outcome in the data set on MT4 [1] and in the data set with CCRF-CEM [12] was inactive. Further, the results for the Activity on Dipeptidyl peptidase 4 [2], at Dipeptidyl peptidase 4 [8] and at Dipeptidyl peptidase 4 [10] were 18%, 4.1% and 43%, respectively. The pEC50 in the data set with MT4 [5] is 6.39; with CCRF-CEM [9], 6.40. Moreover, the CC50 with MT4 [11] amounted to 10 µM; in the data set on CCRF-CEM [14] it was 15 µM. Also, in data set [16], the pIC50 is 4.80.
On to `CC[C@H](C)[C@H](N)C(=O)N1CCCC1`, for which the Inhibition in the data set filed under Homo sapiens [18] and in the data set listed under Bos taurus [19] was greater than 80% throughout.
